Measurements from different studies.
Target: Dual specificity tyrosine-phosphorylation-regulated kinase 1A (DYRK1A, Homo sapiens, UniProt Q13627)

Cc1ccc(NC(=O)c2ccc(C)c(C(F)(F)F)c2)cc1C#Cc1nn(C2CCC(O)CC2)c2ncnc(N)c12 (stereo not drawn)  remaining signal (cell-free assay; 10 µM): 95%
CC(C)[C@H](CO)Nc1nc(Nc2cccc(Cl)c2)c2ncn(C(C)C)c2n1  remaining signal (cell-free assay; 0.5 µM): 65.4%
O=C(N1CCS(=O)(=O)CC1)N1C[C@H](c2ccc(OC(F)(F)F)cc2)C[C@H](c2nc(C3CC3)no2)C1  remaining binding (cell-free assay; competition with immobilised ligand; 1 µM): 100%
CN(C)C1CCN(CC#Cc2nn(C3CCCC3)c3nc(NCc4ccccc4)ncc23)C1 (stereo not drawn)  inhibition (enzyme activity; inhibitor; FRET; 10 µM): 2%
CC1=C(C#N)[C@@H](c2ccc3[nH]nc(C)c3c2)C(C#N)=C(c2ccc(Cl)cc2)N1  remaining binding (cell-free assay; competition with immobilised ligand; 1 µM): 100%
O=C(O)c1ccc2c(c1)nc(Nc1ccc(Cl)cc1)c1ccncc12  remaining activity (enzyme activity; inhibitor; radiometric; 1 µM): 2%
CS(=O)(=O)CCNCc1ccc(-c2ccc3ncnc(Nc4ccc(OCc5cccc(F)c5)c(Cl)c4)c3c2)o1  remaining signal (cell-free assay; 0.5 µM): 101%
CC/C(=N\NC(=O)NCc1cccc(O)c1)c1ccc(O)c(C)c1O  inhibition (enzyme activity; inhibitor; 0.1 µM): -4.7%
CO[C@@H](C)c1c(Nc2ccc([C@@H](N(C)C(=O)C3CCS(=O)(=O)CC3)C(F)(F)F)cc2)cnc2cc(Cl)nn12  remaining binding (cell-free assay; competition with immobilised ligand; 1 µM): 92%
COc1cc(/C=C/C(=O)CC(=O)/C=C/c2ccc(O)c(OC)c2)ccc1O  activity vs control (enzyme activity; inhibitor; 1 µM): 20%
Cc1cc(-n2nc(Cc3cc(F)cc(C(F)(F)F)c3)nc2C)ccc1C(N)=O  remaining binding (cell-free assay; competition with immobilised ligand; 1 µM): 92%
O=C(O)c1ccc2c(c1)nc(NCCc1cccc(F)c1)c1ncncc12  remaining activity (enzyme activity; inhibitor; radiometric; 1 µM): 18%
Cn1cnc(Br)c1C1=CN(c2ncnc3[nH]cnc23)CCS1  inhibition (enzyme activity; inhibitor; radiometric; 2 µM): 99.2%
CNCc1ccccc1-c1csc([C@H](C)Nc2nc(C)nc3cc(OC)c(OC)cc23)c1  remaining binding (cell-free assay; competition with immobilised ligand; 1 µM): 80%
Cn1c2c(c3ccc(Cl)c(Cl)c31)C(C#N)C1(CCNCC1)NC2=O (racemic)  ΔTm (thermal stability; DSF; 10 µM): 2.5 °C
O=C(O)c1ccc2c(c1)nc(NCc1ccccc1)c1ccncc12  remaining activity (enzyme activity; inhibitor; radiometric; 1 µM): 49%
COc1ccc2c(O[C@@H]3C[C@H]4C(=O)N[C@]5(C(=O)O)CC5/C=C\CCCCC[C@H](NC(=O)OC5CCCC5)C(=O)N4C3)cc(-c3csc(NC(=O)C(C)C)n3)nc2c1C (stereo partly drawn)  remaining binding (cell-free assay; competition with immobilised ligand; 1 µM): 79%
CCC1(CC)NC(=O)c2c(c3ccc(Cl)c(Cl)c3n2C)C1C#N (stereo not drawn)  ΔTm (thermal stability; DSF; 10 µM): 0.7 °C
COc1cc(Nc2c(C#N)cnc3cc(OCCCN4CCN(C)CC4)c(OC)cc23)c(Cl)cc1Cl  remaining signal (cell-free assay; 0.5 µM): 99.4%
COc1cc2ncnc(Nc3ccc(Oc4ccccc4)c(C)c3C)c2cc1OC  inhibition (enzyme activity; inhibitor; 1 µM): 1%
Cn1c2c(c3ccc(Cl)c(Cl)c31)C(C#N)C1(CCN(C(=O)OC(C)(C)C)CC1)NC2=O (racemic)  ΔTm (thermal stability; DSF; 10 µM): -0.8 °C
CCCS(=O)(=O)Nc1ccc(F)c(C(=O)c2c[nH]c3ncc(-c4ccc(Cl)cc4)cc23)c1F  inhibition (enzyme activity; inhibitor; 1 µM): < 10%
O=C(O)c1ccc2c(c1)nc(NCCc1cccc(F)c1)c1ccncc12  remaining activity (enzyme activity; inhibitor; radiometric; 1 µM): 8%
Cc1c(NC(=O)c2cc(C(N)=O)nc3cc(F)ccc23)c(C(F)(F)F)nn1Cc1ccc(C(C)(C)C)cc1  remaining binding (cell-free assay; competition with immobilised ligand; 1 µM): 100%
O=C(O)c1ccc2c(c1)nc(Nc1ccccc1)c1ccncc12  remaining activity (enzyme activity; inhibitor; radiometric; 1 µM): 6%
C[C@@H]1CN(c2cc(-c3nn(C)c4ccc(OC5(C)CC5)cc34)ncn2)C[C@H](C)O1  remaining binding (cell-free assay; competition with immobilised ligand; 1 µM): 81%
COc1cccc(CCNc2nc3cc(C(=O)O)ccc3c3cncnc23)c1  remaining activity (enzyme activity; inhibitor; radiometric; 1 µM): 40%
CN1CCC2(CC1)NC(=O)c1c(c3ccc(Cl)c(Cl)c3n1C)C2C#N (racemic)  ΔTm (thermal stability; DSF; 10 µM): 1 °C
N#Cc1cccc(Nc2nc3cc(C(=O)O)ccc3c3cncnc23)c1  remaining activity (enzyme activity; inhibitor; radiometric; 1 µM): 3%
N#CCCc1ccc2c(c1)-c1[nH]c3ccc([N+](=O)[O-])cc3c1CC(=O)N2  remaining signal (cell-free assay; 0.5 µM): 85.9%
